The target of test [1] is Proto-oncogene tyrosine-protein kinase Src (Homo sapiens) (UniProt P12931). Kind of test: Inhibition of SRC at 1 uM.
For test [2], the target named is Protein kinase C alpha type (Homo sapiens, UniProt P17252). Kind of test: Inhibition of PKCalpha at 1 uM.
Test [3] has as its target T1, Aurora kinase A (Homo sapiens) (UniProt O14965).
T1 sequence (whole entry): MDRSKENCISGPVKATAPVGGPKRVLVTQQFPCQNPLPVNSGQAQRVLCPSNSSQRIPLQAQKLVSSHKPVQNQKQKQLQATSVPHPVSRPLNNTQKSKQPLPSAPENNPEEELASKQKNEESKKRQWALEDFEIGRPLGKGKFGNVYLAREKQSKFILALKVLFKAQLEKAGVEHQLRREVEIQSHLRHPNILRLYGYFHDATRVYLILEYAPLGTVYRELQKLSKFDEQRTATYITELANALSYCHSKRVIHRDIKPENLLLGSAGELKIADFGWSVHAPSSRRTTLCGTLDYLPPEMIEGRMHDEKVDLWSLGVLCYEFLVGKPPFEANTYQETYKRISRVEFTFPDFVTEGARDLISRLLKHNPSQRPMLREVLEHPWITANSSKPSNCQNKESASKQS
Put plainly: Inhibition of Aurora A at 1 uM.

Test [4] addresses Tyrosine-protein kinase Lyn (Homo sapiens) (UniProt P07948). Kind of test: Inhibition of LYN at 1 uM.
For test [5], the target named is Fibroblast growth factor receptor 1 (Homo sapiens) (UniProt P11362). Kind of test: Inhibition of FGFR1 at 1 uM.
In test [6] the target is Hepatocyte growth factor receptor (Homo sapiens) (UniProt P08581). Put plainly: Inhibition of MET at 1 uM.
Test [7] deals with Receptor-type tyrosine-protein kinase FLT3 (Homo sapiens) (UniProt P36888). Kind of test: Inhibition of FLT3 at 1 uM.
Sequence of Receptor-type tyrosine-protein kinase FLT3 (Homo sapiens) (P36888 whole entry): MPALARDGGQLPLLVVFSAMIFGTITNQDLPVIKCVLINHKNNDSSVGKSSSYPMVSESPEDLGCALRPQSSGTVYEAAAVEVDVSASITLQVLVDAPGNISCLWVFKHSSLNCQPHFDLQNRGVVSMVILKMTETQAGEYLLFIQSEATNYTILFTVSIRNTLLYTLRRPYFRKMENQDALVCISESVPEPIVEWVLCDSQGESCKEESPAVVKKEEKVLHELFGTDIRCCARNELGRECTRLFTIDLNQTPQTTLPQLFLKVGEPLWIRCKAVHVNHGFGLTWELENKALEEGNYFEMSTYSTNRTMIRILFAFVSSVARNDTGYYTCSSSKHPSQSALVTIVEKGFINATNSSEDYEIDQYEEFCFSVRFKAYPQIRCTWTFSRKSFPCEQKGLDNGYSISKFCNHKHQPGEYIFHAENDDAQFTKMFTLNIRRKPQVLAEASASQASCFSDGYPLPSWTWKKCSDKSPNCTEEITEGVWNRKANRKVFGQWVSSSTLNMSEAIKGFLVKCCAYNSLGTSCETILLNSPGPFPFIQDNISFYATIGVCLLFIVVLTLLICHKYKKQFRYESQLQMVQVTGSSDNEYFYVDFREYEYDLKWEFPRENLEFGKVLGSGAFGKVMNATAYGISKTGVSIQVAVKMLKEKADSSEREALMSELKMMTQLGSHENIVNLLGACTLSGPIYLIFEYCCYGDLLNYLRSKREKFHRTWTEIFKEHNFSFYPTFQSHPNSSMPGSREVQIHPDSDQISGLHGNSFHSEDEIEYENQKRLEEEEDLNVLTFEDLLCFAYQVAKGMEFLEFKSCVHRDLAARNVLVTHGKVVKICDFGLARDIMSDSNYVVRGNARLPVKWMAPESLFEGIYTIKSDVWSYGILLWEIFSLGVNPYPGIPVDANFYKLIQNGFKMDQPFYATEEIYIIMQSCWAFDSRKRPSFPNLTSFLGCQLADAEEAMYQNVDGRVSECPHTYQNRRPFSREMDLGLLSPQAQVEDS
The target of test [8] is T2, Ephrin type-A receptor 1 (Homo sapiens) (UniProt P21709).
T2 sequence (whole entry): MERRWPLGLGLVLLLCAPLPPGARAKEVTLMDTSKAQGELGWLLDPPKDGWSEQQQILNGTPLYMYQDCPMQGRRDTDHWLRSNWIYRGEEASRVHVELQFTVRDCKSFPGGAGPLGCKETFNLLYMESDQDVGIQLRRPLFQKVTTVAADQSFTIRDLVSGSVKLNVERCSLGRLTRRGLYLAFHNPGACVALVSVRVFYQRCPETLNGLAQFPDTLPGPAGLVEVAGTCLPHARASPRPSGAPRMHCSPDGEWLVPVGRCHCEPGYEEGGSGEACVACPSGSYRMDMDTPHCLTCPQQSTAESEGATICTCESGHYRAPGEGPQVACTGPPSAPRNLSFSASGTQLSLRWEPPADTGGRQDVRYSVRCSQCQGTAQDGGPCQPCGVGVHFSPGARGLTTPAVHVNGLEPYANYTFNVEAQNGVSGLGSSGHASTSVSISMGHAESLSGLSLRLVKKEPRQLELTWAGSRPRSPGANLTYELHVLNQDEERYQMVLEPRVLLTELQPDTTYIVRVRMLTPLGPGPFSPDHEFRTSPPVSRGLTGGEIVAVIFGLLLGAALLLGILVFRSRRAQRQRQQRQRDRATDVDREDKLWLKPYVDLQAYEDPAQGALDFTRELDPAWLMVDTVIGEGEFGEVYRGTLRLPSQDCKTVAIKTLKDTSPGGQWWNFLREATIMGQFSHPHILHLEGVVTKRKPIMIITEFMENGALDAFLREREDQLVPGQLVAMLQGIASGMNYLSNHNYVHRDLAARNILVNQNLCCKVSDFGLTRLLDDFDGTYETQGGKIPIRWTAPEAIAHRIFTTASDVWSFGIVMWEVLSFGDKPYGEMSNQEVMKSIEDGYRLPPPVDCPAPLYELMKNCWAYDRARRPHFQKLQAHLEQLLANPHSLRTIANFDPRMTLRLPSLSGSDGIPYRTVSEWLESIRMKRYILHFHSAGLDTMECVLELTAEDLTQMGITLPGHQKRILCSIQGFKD
Put plainly: Inhibition of EPHA1 at 1 uM.

For test [9], the target named is Insulin-like growth factor 1 receptor (Homo sapiens) (UniProt P08069). Kind of test: Inhibition of IGF1R at 1 uM.
Sequence of Insulin-like growth factor 1 receptor (Homo sapiens) (P08069 31-736 limits assumed): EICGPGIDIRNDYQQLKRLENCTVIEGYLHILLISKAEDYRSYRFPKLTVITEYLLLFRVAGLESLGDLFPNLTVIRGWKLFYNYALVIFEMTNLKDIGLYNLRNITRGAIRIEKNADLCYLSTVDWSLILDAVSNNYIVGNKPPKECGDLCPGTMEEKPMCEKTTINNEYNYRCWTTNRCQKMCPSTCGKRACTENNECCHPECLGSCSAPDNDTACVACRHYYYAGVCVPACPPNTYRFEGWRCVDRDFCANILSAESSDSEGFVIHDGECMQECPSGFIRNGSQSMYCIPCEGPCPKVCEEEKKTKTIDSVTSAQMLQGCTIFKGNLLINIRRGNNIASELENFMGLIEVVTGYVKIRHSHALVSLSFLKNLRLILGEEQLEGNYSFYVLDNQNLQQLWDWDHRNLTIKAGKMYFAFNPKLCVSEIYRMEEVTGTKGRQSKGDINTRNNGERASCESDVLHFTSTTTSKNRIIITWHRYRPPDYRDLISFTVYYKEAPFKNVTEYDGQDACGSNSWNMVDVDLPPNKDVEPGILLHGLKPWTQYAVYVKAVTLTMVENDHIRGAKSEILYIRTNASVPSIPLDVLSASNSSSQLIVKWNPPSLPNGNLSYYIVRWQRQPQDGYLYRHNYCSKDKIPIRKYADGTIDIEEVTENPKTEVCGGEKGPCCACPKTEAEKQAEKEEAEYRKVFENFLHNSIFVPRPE
Sequence of Insulin-like growth factor 1 receptor (Homo sapiens) (P08069 741-1367 limits assumed): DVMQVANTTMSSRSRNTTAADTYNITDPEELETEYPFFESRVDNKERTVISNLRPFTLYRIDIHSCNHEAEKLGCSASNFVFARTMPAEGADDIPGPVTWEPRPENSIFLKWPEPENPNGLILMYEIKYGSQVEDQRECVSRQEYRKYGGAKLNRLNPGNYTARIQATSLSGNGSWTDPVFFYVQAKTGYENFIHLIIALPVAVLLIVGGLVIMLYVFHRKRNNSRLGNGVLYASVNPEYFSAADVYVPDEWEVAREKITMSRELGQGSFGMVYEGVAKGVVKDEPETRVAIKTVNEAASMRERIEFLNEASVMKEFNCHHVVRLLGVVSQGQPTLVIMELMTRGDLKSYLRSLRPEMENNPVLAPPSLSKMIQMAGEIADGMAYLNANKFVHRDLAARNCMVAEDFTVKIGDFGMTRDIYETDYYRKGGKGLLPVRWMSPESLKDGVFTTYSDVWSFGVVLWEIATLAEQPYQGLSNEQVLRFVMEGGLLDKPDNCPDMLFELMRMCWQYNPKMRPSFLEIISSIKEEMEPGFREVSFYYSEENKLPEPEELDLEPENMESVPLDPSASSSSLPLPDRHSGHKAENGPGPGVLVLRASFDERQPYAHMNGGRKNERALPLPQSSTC
Test [10] concerns the target Insulin receptor (Homo sapiens) (UniProt P06213). Kind of test: Inhibition of INSR at 1 uM.
Test [11] has as its target Epithelial discoidin domain-containing receptor 1 (Homo sapiens) (UniProt Q08345). Put plainly: Inhibition of DDR1 at 1 uM.
Test [12] addresses RAC-alpha serine/threonine-protein kinase (Homo sapiens, UniProt P31749). Kind of test: Inhibition of AKT-1 at 1 uM.
For test [13], the target named is T3, Inhibitor of nuclear factor kappa-B kinase subunit epsilon (Homo sapiens) (UniProt Q14164).
T3 sequence (whole entry): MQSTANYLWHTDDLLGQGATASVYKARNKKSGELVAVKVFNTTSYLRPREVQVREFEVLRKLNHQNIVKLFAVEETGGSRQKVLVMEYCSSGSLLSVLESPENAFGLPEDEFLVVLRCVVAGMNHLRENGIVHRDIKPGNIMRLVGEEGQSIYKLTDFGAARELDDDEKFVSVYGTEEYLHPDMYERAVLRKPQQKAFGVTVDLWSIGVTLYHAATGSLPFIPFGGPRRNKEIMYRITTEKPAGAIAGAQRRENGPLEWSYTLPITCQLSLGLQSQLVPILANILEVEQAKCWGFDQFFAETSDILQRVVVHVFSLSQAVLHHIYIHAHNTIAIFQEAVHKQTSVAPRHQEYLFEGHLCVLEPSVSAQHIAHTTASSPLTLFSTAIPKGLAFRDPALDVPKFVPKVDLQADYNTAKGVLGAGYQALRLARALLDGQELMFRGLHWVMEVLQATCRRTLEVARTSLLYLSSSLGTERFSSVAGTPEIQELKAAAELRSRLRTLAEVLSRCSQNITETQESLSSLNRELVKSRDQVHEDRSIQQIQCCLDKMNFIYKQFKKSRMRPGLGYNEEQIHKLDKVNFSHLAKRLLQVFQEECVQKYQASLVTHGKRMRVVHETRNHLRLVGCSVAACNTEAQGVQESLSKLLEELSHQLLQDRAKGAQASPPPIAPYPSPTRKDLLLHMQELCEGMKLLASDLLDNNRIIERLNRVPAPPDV
Kind of test: Inhibition of IKKepsilon at 1 uM.

Test [14] is described as follows: […] in human MDA231 cells assessed as inhibition of cell migration at 10 uM after 12 to 24 hrs by wound healing migration assay relative to control. Type of test: functional. Conditions: MDA-MB-231. Put shortly: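 MDA-231 cells grown on coverslips for 24 h, wounded by scraping with a micropipette tip, washed, then incubated in fresh medium at 37 °C with or without compound (10 μM final). Wound areas photographed at 12 and 24 h, remaining area measured, DMSO control set to 0% inhibition. Mean ± SD of five independent experiments.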

The subject of test [15] is MDA-MB-231. Kind of test: Inhibition of free radical generation in human MDA231 cells by CM-H2DCFDA based fluorometric analysis. The test is classed as functional, cell-based.
In test [16] the test system is MDA231. Kind of test: Inhibition of lipoxygenase in human MDA231 cells. The test is classed as cell-based.
Test [17] deals with MDA-MB-231. Put plainly: Cytotoxicity against human MDA231 cells at 10 uM. The test is classed as functional, cell-based.

These results are taken from ChEMBL document CHEMBL1938284, “Synthesis and biological activity of novel organoselenium derivatives targeting multiple kinases and capable of inhibiting cancer progression to metastases” (Eur J Med Chem, 2012).

Calls of active or inactive are those of the source. The calls are words filed in the database; no cut-off is given here.

Sequence of RAC-alpha serine/threonine-protein kinase (P31749 whole entry): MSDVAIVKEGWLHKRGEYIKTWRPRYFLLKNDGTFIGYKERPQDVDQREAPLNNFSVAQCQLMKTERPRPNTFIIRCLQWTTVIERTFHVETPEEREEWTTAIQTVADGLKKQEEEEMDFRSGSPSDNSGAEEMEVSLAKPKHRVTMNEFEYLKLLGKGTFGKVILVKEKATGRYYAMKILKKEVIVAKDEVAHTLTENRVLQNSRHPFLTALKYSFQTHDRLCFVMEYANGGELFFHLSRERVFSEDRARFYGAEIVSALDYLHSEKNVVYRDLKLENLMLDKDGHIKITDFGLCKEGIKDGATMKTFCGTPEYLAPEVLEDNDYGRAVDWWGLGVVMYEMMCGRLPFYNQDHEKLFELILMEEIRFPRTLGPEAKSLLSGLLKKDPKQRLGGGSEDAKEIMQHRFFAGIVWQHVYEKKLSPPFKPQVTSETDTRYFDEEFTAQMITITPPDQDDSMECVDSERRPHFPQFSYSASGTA
Sequence of Tyrosine-protein kinase Lyn (Homo sapiens) (P07948 2-512 limits assumed): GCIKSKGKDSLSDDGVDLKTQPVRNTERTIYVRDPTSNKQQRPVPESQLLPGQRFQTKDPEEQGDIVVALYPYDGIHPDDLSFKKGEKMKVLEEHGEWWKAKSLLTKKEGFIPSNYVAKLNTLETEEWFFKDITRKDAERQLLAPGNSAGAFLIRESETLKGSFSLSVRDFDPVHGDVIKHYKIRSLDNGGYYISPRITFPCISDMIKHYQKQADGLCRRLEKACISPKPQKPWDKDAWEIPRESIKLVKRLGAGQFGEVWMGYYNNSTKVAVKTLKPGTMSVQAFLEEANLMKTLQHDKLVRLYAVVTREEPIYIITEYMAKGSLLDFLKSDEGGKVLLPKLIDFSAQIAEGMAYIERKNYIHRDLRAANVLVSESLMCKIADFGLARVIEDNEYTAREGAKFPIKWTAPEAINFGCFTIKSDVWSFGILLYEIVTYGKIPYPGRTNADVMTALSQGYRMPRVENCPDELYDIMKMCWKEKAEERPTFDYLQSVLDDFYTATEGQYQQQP
Sequence of Proto-oncogene tyrosine-protein kinase Src (Homo sapiens) (P12931 2-536 limits assumed): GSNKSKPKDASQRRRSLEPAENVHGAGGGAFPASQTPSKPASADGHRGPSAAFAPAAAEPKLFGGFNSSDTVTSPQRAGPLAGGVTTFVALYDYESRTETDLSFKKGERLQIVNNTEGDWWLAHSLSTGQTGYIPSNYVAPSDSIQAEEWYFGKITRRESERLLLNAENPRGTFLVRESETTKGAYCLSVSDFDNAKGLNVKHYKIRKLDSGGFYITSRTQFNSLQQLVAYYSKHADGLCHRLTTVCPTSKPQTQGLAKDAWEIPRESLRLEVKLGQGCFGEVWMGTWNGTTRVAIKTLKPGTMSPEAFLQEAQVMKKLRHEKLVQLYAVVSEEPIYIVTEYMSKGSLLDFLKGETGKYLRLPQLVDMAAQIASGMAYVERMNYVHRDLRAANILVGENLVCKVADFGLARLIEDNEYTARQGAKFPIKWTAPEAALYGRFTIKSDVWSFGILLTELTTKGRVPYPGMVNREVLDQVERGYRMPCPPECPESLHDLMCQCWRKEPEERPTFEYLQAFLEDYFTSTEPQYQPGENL
Sequence of Epithelial discoidin domain-containing receptor 1 (Homo sapiens) (Q08345 whole entry, the tested form may be a part): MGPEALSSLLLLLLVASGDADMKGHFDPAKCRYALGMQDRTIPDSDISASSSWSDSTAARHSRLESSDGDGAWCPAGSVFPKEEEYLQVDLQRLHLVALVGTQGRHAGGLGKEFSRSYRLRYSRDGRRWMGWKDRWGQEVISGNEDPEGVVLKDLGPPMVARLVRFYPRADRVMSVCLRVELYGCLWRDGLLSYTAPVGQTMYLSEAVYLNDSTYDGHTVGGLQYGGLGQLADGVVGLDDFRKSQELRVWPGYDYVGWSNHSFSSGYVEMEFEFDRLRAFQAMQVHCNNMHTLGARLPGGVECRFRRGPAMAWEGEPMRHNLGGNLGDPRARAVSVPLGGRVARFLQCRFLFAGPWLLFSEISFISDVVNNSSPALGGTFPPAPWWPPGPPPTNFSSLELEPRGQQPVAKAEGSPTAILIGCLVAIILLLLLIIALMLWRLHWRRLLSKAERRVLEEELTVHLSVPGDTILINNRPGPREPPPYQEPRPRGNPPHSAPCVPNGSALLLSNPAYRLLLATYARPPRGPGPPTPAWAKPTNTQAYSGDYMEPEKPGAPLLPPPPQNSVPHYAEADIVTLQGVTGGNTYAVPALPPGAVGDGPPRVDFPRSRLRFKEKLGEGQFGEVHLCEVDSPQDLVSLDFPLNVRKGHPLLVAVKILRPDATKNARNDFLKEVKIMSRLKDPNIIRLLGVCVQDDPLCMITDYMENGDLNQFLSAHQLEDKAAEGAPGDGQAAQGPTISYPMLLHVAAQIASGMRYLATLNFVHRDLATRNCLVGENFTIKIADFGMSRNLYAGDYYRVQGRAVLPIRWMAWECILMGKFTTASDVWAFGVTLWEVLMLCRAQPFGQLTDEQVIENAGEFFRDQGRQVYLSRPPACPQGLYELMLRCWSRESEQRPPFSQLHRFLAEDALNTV

For `O=c1c2ccccc2[se]n1-c1ccccc1` [EBSELEN], the inhibition in [1] is 0%; in [2], 25%; in [3], 0%; in test [4] it was 0%; in test [5] it was 0%; in test [6], 0%. The inhibition in [7] turned out to be 0%; in test [8] it was 0%; in test [9], 0%; in test [10] it was 0%; in test [11], 0%; in test [12], 22%. The same compound returned an inhibition in test [13] of 0%.

Turning to `CC(=O)OC[C@H]1O[C@@H](NC(=O)CCCn2[se]c3ccccc3c2=O)[C@H](OC(C)=O)[C@@H](OC(C)=O)[C@@H]1OC(C)=O`, the inhibition in test [1] was found to be 0%; in test [2] it was 77%; in [3], 0%; in [4], 0%; in test [5], 0%; in [6], 0%. Besides, the inhibition in test [7] was found to be 0%; in [8], 0%; in test [9], 0%; in test [10] it was 0%; in test [11], 0%; in test [12], 67%. In [13], this compound had an inhibition of 0%. For the same compound, the inhibition at 10 µM in [14] was 50%. Besides, the inhibition result in test [15] and in test [16] was “inactive” in each case. Besides, the outcome in test [17] was inactive.

On to `CC(=O)OC[C@H]1O[C@@H](O[C@H]2[C@H](OC(C)=O)[C@@H](OC(C)=O)[C@H](n3[se]c4ccccc4c3=O)O[C@@H]2COC(C)=O)[C@H](OC(C)=O)[C@@H](OC(C)=O)[C@H]1OC(C)=O`, for which the inhibition amounted to 0% in [1]; 95% in test [2]; 0% in [3]; 0% in test [4]; 0% in test [5]; 0% in test [6]. The inhibition amounted to 0% in test [7]; 0% in test [8]; 1% in [9]; 0% in test [10]; 0% in test [11]; 63% in test [12]. In [13], the inhibition turned out to be 0%. Moreover, the inhibition at 10 µM in test [14] was found to be 50%. For the same compound, the inhibition result in [15] and in test [16] was “inactive” throughout. The result in test [17] was inactive.

On to `O=C(CCCn1[se]c2ccccc2c1=O)N[C@@H]1O[C@H](CO)[C@@H](O)[C@H](O)[C@H]1O`, for which the inhibition was 0% in test [1]; 74% in test [2]; 0% in [3]; 0% in test [4]; 0% in [5]; 0% in test [6]. In addition, the inhibition turned out to be 0% in [7]; 0% in test [8]; 0% in test [9]; 0% in test [10]; 0% in test [11]; 60% in test [12]. For the same compound, the inhibition in test [13] was found to be 0%. In addition, the inhibition at 10 µM in [14] was 50%. Further, the inhibition result in test [15] and in [16] was “inactive” each time. For the same compound, in [17], the outcome was inactive.

A word on the inhibition: it is the change of the read-out against control, counted positive when it falls.
